Measured values taken from publication PMC5199614 (Journal of bone and mineral research : the official journal …, 2016).

What was measured:
[1] = test system: renal proximal tubule cells; type: in vivo, mouse; conditions: 5 minutes (NS^TMR) or 5 or 60 minutes after iv injection
human PTHR1 = biological target: T1, human PTHR1 (Homo sapiens, UniProt Q03431); experiment: cAMP signaling; type: cell-based; conditions: GP-2.3 cells; for Emax (cAMP-dependent luminescence): vehicle 1.3 ± 0.1, means ±SEM of 10 experiments
T1 sequence (Q03431 27-593): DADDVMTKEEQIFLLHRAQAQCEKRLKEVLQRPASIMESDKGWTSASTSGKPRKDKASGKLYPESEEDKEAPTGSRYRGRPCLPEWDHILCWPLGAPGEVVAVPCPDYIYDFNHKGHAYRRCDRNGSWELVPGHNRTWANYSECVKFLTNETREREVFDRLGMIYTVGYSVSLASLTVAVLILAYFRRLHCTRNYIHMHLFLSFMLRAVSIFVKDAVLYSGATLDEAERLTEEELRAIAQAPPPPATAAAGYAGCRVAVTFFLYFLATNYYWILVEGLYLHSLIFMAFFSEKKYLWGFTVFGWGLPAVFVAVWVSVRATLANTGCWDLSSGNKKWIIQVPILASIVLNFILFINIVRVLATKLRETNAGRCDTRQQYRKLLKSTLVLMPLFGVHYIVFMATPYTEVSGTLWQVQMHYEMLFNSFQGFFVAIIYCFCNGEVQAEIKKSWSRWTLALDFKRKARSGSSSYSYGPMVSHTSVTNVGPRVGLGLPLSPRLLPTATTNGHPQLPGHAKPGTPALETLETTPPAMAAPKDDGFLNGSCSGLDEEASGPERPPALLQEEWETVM

[2] = test system: PTHR1-expressing GP-2.3 cells; experiment: Confocal microscopy of ligand internalization in GP-2.3 and GS-22A cells; type: cell-based, human; conditions: 100 nM; for ligand localization in GP-2.3 cells: 15 minutes at 21°C, confocal TMR fluorescence; for TMR fluorescence in parental GS-22A cells (not transfected with PTHR1): confocal microscopy
Outline: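 GP-2.3 cells (HEK-293 with stable human PTHR1 and glosensor) and parental GS-22A cells (glosensor only) were grown on coverslips to ~75% confluence. Cells were exposed to TMR-ligand at 100 nM in HBB for 15 min at 21°C, or for 30 min at 4°C to block internalization. They were then rinsed thrice, fixed in 4% formalin for 5 min and mounted with DAPI. Confocal imaging used 405/559 nm excitation.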

C57BL/6J mice [3] = experiment: Blood ionized calcium after iv injection in mice; type: in vivo, mouse; conditions: iv 50 nmol/kg; for peak blood Ca^2+ increase above pre-injection (t = 0) level: n = 6 per group
C57BL/6J mice [4] = experiment: Plasma Pi after iv injection in mice; type: in vivo, mouse; conditions: iv 50 nmol/kg; for time of Pi nadir: after injection; for decline of blood phosphate (Pi) at the nadir: n = 6 per group
C57BL/6J mice [5] = experiment: Blood 1,25; type: in vivo, mouse; conditions: iv 50 nmol/kg; for blood 1,25(OH)2D relative to vehicle-injected mice: 2 hours after injection
[6] = Persistence of injected ligand in mouse blood and urine; conditions: mice, iv 50 nmol/kg, 1 μL plasma in PBS, n = 6
[7] = humans, cited from earlier work
C57BL/6J mice [8] = experiment: Urinary fractional excretion of Ca and Pi after iv injection in mice; type: in vivo, mouse; conditions: iv 50 nmol/kg, spot urine

| Emax (cAMP-dependent luminescence) (human PTHR1) [cps × 10^−3] | Substance | immunostained phosphorylated PKA substrate in kidney sections [1] | ligand localization in GP-2.3 cells [2] | TMR fluorescence in parental GS-22A cells (not transfected with PTHR1) [2] | peak blood Ca^2+ increase above pre-injection (t = 0) level (C57BL/6J mice [3]) | time of return of blood Ca^2+ to baseline (C57BL/6J mice [3]; post-injection) [h] | time of Pi nadir (C57BL/6J mice [4]) [h] | decline of blood phosphate (Pi) at the nadir (C57BL/6J mice [4]) [%] | blood 1,25(OH)2D relative to vehicle-injected mice (C57BL/6J mice [5]) | further results |
| --- | --- | --- | --- | --- | --- | --- | --- | --- | --- | --- |
| – | TMR-NNGEDHSQITKV [NS^TMR, reference compound] | little or no green fluorescence | – | – | – | – | – | – | – | – |
| 184 ± 12 | [Lys^13(TMR), Cys^35]PTH(1-35) [PTH^TMR] | clear staining for pPKA substrate | located predominantly in internalized vesicles | No such TMR fluorescence was observed | ~ 8% | ≤ 24 | 1 | 27 | about threefold | time of return of Pi to baseline (C57BL/6J mice [4]): ≤ 4 h; last time point at which plasma TMR fluorescence was detected [6]: 2 h |
| – | PTH(1-34) | – | – | – | – | – | – | – | – | half-time (t1/2) of disappearance from the circulation ([7]; injected intravenously): 10 ± 0.5 min; half-time ([7]; subcutaneous injection): about 1 hour |
| 178 ± 14 | [Lys^13(tetramethyl rhodamine {TMR}), Cys^35(PEG-20,000 Da)]PTH(1-35) [PEG-PTH^TMR] | at least comparable to that observed with the PTH^TMR ligand | located predominantly in internalized vesicles | No such TMR fluorescence was observed | ~ 21% | 96 | 2 | 42 | about threefold | potency (EC50) relative to PTH(1-34) and PTH^TMR (human PTHR1; cAMP): about three- to fivefold weaker; time of peak blood Ca^2+ (C57BL/6J mice [3]; post-injection): 24 h; duration of effects on urinary fractional excretion of Ca and Pi (C57BL/6J mice [8]): up to 24 hours; blood 1,25(OH)2D (C57BL/6J mice [5]; 24 hours after injection): marked increases |
| – | PTH(1-84) | – | – | – | – | – | – | – | – | serum half-time ([7]; injected subcutaneously): about 2.5 hours |
